Source: paper PMC4804314 (Pharmacology Research & Perspectives, 2016)

Columns and labels:
[1] = test system: sandwich‐cultured human hepatocytes; test: Hepatobiliary disposition in sandwich-cultured human hepatocytes; assay type: in vitro ADME
Method in brief: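 Sandwich-cultured human hepatocytes from three donor liver preparations, cultured 6 days. [14C]-test compound was applied at 10 and 250 μmol/L, with [3H]-taurocholate as transporter-function control and LDH release as cytotoxicity check. Radioactivity was read by LSC. Accumulation is mean ± SD of triplicate wells. BEI, CLbiliary, intracellular concentration and Cic/Cec were derived.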

[2] = Metabolite profiling of monkey plasma, urine and feces by radio-HPLC; assay type: in vivo, Cynomolgus monkey (Macaca fascicularis); conditions: Cynomolgus monkey, i.v.
Method in brief: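 Monkey samples after i.v. [14C]-test compound, 2.0 mg/kg. Plasma at 0.1–8 h was extracted twice with ethanol and centrifuged, and extracts went to LSC and radio-HPLC. Precipitates were combusted for total radioactivity. Urine (0–8 h, 8–24 h, then 24-h intervals to 120 h) was evaporated and reconstituted in mobile phase. Feces were processed as for mouse. Isocratic acetonitrile/ammonium acetate pH 4 on RP8e, UV 230 nm with radiodetection.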

[3] = Plasma pharmacokinetics in mouse after i.v. bolus; assay type: in vivo, mouse (NMRI); conditions: for level at 0.1 h / level at 0.25 h / level at 2 h: NMRI, plasma
Method in brief: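 Male and female NMRI mice, i.v. bolus of [14C]-test compound, 2.5 mg/kg (4.2 μmol/kg). Blood was taken by exsanguination under anesthesia (n = 3/time point) and spun 2 min at 10,000g. Plasma was counted by LSC from predose to 72 h. A separate unlabeled-dose study gave plasma from predose to 8 h for parent by validated LC/MS/MS. Noncompartmental analysis was used, with clearance related to hepatic blood flow.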

[4] = Plasma pharmacokinetics in rabbit after i.v. infusion; assay type: in vivo, Chinchilla rabbit
Method in brief: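 Chinchilla rabbits received a 4-h infusion into the ear vein at 50, 150 or 450 mg/kg/d. Plasma was sampled before and at 2, 4, 4.25, 4.5, 5, 7 and 10 h after infusion start.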

[5] = NADPH-dependent metabolism by monkey liver microsomes; assay type: in vitro ADME; conditions: monkeys, 10 and 100 µM, up to 6 h
[6] = Biological stability of the radiolabel; assay type: in vivo, rat; conditions: rats, within 72 h after dosing
[7] = Quantitative tissue distribution; assay type: in vivo, mouse (NMRI); conditions: for dose found in the carcasses: 24 h postdose
Method in brief: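 Male and female NMRI mice got i.v. [14C]-test compound, 2.5 mg/kg (n = 3/time), with tissues excised at 0.1, 0.5, 2, 8 and 24 h. Larger organs were homogenized and small tissues taken whole. Carcasses were included. Samples were dried at about 60°C for 12 h, combusted in a sample oxidizer and read by LSC.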

[8] = NADPH-dependent metabolism by human liver microsomes; assay type: in vitro ADME; conditions: humans, 10 and 100 µM, up to 6 h
[9] = 250 μM, donor 1, 20 min, mean ± SD of triplicate wells
[10] = 250 μM, donor 2, 20 min, mean ± SD of triplicate wells
[11] = 250 μM, donor 3, 20 min, mean ± SD of triplicate wells
[12] = 250 μM, mean ± standard error of 3 donors, 20 min

For `CC(C)[C@H]1C(=O)N[C@@H](CCCN=C(N)N)C(=O)NCC(=O)N[C@@H](CC(=O)O)C(=O)N[C@H](Cc2ccccc2)C(=O)N1C` [cilengitide, cyclo‐(Asp‐D‐Phe‐N‐MeVal‐Arg‐Gly)], the “Cellular accumulation Avg.” value [1, 9] was 183 ± 27 pmol/mg, the “Total accumulation Avg.” value [1, 9] was 230 ± 28 pmol/mg and the BEI ([1]; 250 μM, donor 2, 20 min) was 8.75%. The CLbiliary ([1]; 250 μM, donor 2, 20 min) was 0.005 mL/min/kg, the Intracellular concentration ([1]; 250 μM, donor 2, 20 min) was 10.4 µM and the “Cellular accumulation Avg.” value [1, 10] was 84.0 ± 12.1 pmol/mg. For the same molecule, the “Total accumulation Avg.” value [1, 10] was 92.1 ± 5.7 pmol/mg, the BEI ([1]; 250 μM, donor 3, 20 min) was 15.6% and the CLbiliary ([1]; 250 μM, donor 3, 20 min) was 0.013 mL/min/kg. For the same molecule, the Intracellular concentration ([1]; 250 μM, donor 3, 20 min) was 15.2 µM, the “Cellular accumulation Avg.” value [1, 11] was 122 ± 14 pmol/mg and the “Total accumulation Avg.” value [1, 11] was 145 ± 5.9 pmol/mg. The BEI [1, 12] was 14.9 ± 3.4%, the CLbiliary [1, 12] was 0.015 ± 0.007 mL/min/kg and the “Cellular accumulation Avg.” value [1, 12] was 130 ± 29 pmol/mg. The Intracellular concentration [1, 12] was 16.1 ± 3.6 µM, the “Total accumulation Avg.” value [1, 12] was 156 ± 3 pmol/mg and the “biotransformation by HPLC analysis of supernatant and cell lysate” value ([1]; 250 μmol/L, 6 and 24 h) was “no indication for biotransformation”. The Intracellular concentration ([1]; exposure at 10 μmol/L) was 0.926 ± 0.386 µM, the Intracellular concentration ([1]; exposure at 250 μmol/L) was 16.1 ± 3.6 µM and the “unchanged drug in plasma, share of total drug‐related material” value [2] was > 85%. The “clearance as share of hepatic blood flow (hbf)” value ([3]; female mice) was 60%, the level at 0.1 h ([3]; female, mouse, iv, 2.5 mg/kg) was 2490 ng/mL and the level at 0.25 h ([3]; female, mouse, iv, 2.5 mg/kg) was 448 ng/mL. For the same molecule, the level at 2 h ([3]; female, mouse, iv, 2.5 mg/kg) was 6.3 ng/mL, the “clearance as share of hepatic blood flow (hbf)” value ([3]; male mice) was 105% and the level at 0.1 h ([3]; male, mouse, iv, 2.5 mg/kg) was 1240 ng/mL. The level at 0.25 h ([3]; male, mouse, iv, 2.5 mg/kg) was 439 ng/mL, the level at 2 h ([3]; male, mouse, iv, 2.5 mg/kg) was 8 ng/mL and the clearance ([3]; mouse, in vivo, Plasma CL, value used for allometry) was 63.5 mL/min/kg. The Vd ([3]; mouse, in vivo, Vdss, range over both species (mouse and monkey)) was 0.32 to 1.6 L/kg, the AUC ([3]; mouse, in vivo, iv, 2.5 mg/kg, AUC0‐∞ of parent drug, male mice, 2.5 mg/kg i.v.) was 440 ng·h/mL and the Vd ([3]; mouse, in vivo, iv, 2.5 mg/kg, apparent Vdss, female mice, 2.5 mg/kg i.v.) was 0.56 L/kg. It also gave a Vd ([3]; mouse, in vivo, iv, 2.5 mg/kg, apparent Vdss, male mice, 2.5 mg/kg i.v.) of 1.6 L/kg, a clearance ([3]; mouse, in vivo, iv, 2.5 mg/kg, plasma clearance, female mice, 2.5 mg/kg i.v.) of 53.3 mL/min/kg and a clearance ([3]; mouse, in vivo, iv, 2.5 mg/kg, plasma clearance, male mice, 2.5 mg/kg i.v.) of 94.7 mL/min/kg. The half-life ([3]; mouse, in vivo, t1/2, mouse, value used for allometry) was 20.4 min, the level at 4 h ([4]; Chinchilla, rabbit, plasma, iv, 50 mg/kg) was 34200 to 38500 ng/mL and the “clearance in comparison to hbf” value ([4]; female rabbits) was ~15%. The clearance ([4]; rabbit, in vivo) was 6 mL/min/kg, the half-life ([4]; rabbit, in vivo, 450 mg/kg, apparent half‐life, rabbit, 450 mg/kg dose group) was ~60 min and the “metabolism by liver microsomes” value [5] was “poorly metabolized”. The “dose exhaled as [^14C]‐CO2” value [6] was “less than 0.1 % of the dose”, the “dose found in the carcasses” value ([7]; female mice) was 0.4 % of the dose and the “dose found in the carcasses” value ([7]; male mice) was 0.8 % of the dose. For the same molecule, the “concentrations in reproductive organs relative to plasma” value ([7]; mice, after 8 h) was 6–14 times higher and the “metabolism by liver microsomes” value [8] was “poorly metabolized”.
